# MT1-MMP act inh – MT1-MMP (human) activation inhibition; AID 651647; GFP/RFP ratio change, % at 20 µM; 360,000 tested, 0.061% active; P50281; HT1080 RFP-PRO-GFP cells, GFP/RFP ratio fluorescence, overnight; percent of plate control window, DMSO zero;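 active = GFP/RFP ratio change of at least 30% with cell ATP level not reduced by more than half and red fluorescence within 50% of control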
#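 Assay system: RFP-PRO-GFP reporter HT1080 cells; read-out basis: GFP/RFP fluorescence ratio; benchmarks: DMSO wells and RFP-L50D-GFP cells; doses: 20 µM single dose, 1% DMSO; schedule: overnight cell settling, then overnight compound exposure, 37 °C, 5% CO2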
# Tn6 DDE FP – inhibitors of Tn6 peptide binding to human fibrin DD(E) | P02675 | Fibrin DD(E) TRITC-Tn6 fluorescence polarization displacement | inhibition, % at 8.3 µM | 370,000 tested, 0.21% active | AID 720509;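 active = inhibition above a per-campaign cutoff: mean of compounds within control limits plus 3 SD, cut at about 15% in these data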;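 also: 0% = median of all compound wells on the plate and 100% = blocking peptide control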
# ADAM17 inh – ADAM17 inhibition, QFRET primary screen; inhibition, % at 6.95 µM; recombinant ADAM17, EDANS/DABCYL FRET peptide cleavage; P78536; 370,000 tested, 0.83% active; AID 720648;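 active = inhibition above the mean of compounds lying between control limits plus 3 SD, set per campaign, cut at about 8.5% in these data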;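 also: 0% = DMSO-only wells as the low control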
# Target sequence (P78536 215-824 limits assumed): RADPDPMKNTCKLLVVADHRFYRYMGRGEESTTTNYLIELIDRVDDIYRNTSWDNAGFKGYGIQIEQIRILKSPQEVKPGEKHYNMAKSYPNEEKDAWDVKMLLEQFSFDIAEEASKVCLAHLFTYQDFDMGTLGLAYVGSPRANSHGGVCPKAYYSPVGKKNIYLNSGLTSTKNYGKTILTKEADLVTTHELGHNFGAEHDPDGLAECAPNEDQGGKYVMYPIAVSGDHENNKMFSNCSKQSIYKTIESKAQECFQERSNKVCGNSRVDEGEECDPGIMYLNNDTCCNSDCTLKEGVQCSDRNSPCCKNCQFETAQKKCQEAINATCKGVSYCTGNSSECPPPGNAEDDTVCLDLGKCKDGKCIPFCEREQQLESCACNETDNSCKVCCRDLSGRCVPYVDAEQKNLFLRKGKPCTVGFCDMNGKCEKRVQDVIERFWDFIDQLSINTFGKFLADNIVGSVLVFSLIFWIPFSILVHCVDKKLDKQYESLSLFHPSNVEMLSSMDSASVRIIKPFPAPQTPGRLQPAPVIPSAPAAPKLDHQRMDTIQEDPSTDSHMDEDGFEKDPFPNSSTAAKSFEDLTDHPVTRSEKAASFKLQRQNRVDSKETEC
# DDE Tn7 FP inh – disrupts Tn7 cyclic peptide binding to fibrin D-Dimer-E complex; P02675; FP displacement of FITC-Tn7 peptide from fibrin DD(E); 0% = median of compound wells per plate; inhibition, % at 8.3 µM; 370,000 tested, 0.13% active; AID 720508;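 active = inhibition above the mean of compounds falling within the control limits plus 3 SD of them, cut at about 14% in these data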;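 also: 0% = plate median of compound wells and 100% = 10 µM Aha-Tn7 peptide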
#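 system = human fibrin DD(E) protein | quantity = DD(E) 2 µM final | medium = Tris/NaCl/CaCl2 buffer, pH 7.8 | also added = labelled Tn7 tracer, 0.1 µM | compound dosing = single point at 8.3 µM | timing = compound with protein 10 min, then 3 h after probe, room temperature | signal = FP measurement | benchmarks = Aha-Tn7 high control | repeats = one replicate per compound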
# ADAM10 inh – inhibitors of human ADAM10; O14672; recombinant ADAM10, EDANS/DABCYL FRET peptide cleavage, 3 h; inhibition, % at 7 µM; 370,000 tested, 0.62% active; AID 720582;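 active = inhibition above a per-campaign cutoff equal to the mean of compounds falling between control-based bounds plus 3 SD, cut at about 20% in these data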;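 also: 0% = DMSO wells while the 100% control is not disclosed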
# Tn6 DDE ctr – counter-screen for inhibitors of Tn6 peptide binding to fibrin DD(E) | TRITC-Tn6 fluorescence polarization displacement; 0% = median of compound wells, not DMSO | inhibition, % at 8.3 µM | 680 tested, 2% active | shares compounds with Tn6 DDE FP;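 active = inhibition above the mean of test compounds lying between the control limits plus 3 SD of those, cut at about 14% in these data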;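 also: 0% = median of compound wells and 100% = wells with Aha-Tn7 blocking peptide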
# DDE Tn6 confirm – confirmation of inhibitors of Tn6 binding to human fibrin DD(E); shares compounds with Tn6 DDE FP; inhibition, % at 8.3 µM; 680 tested, 10% active; AID 720631; FP displacement of TRITC-Tn6 peptide from DD(E); 0% = per-plate median of test wells;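 active = inhibition above the mean of compounds lying within the control limits plus 3 SD, cut at about 16% in these data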;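 also: 100% = high control wells holding a competing inhibitor peptide at 10 µM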
# Starred values were filed as active, the others as inactive; x = not tested or not shown. Rows were chosen to be rich in hits. Some 1.6% of all compounds tested hit in one or more screens of this group.
SMILES,MT1-MMP act inh,Tn6 DDE FP,ADAM17 inh,DDE Tn7 FP inh,ADAM10 inh,Tn6 DDE ctr,DDE Tn6 confirm
CC(C)N1CCCCC(NC(=O)c2cccc(C(F)(F)F)c2)C1=O (configuration not stated),x,0.8,1.0,-0.3,6.5,x,x
CCCc1c(-c2cccc(Cl)c2)ncn1Cc1cccc(-c2ccccc2)c1,-7.0,-0.4,0.8,-2.5,0.2,x,x
CC(=O)c1ccc(NC(=S)NCCc2ccc(S(N)(=O)=O)cc2)cc1,5.2,15.3*,-5.3,4.3,-2.4,-8.0,-12.4
CCCC(=O)Nc1cc(OC)c(NC(=S)Nc2ccc(CC)cc2)cc1OC,3.4,36.0*,1.6,4.3,-0.4,3.8,3.2
COC(=O)[C@]12C[C@H](CC(=O)NCc3ccc(OC)c(OC)c3)C(=O)N(Cc3ccco3)C1=C[C@H](C(C)(C)C)O[C@@H]2C,x,-0.2,1.2,5.8,-1.6,x,x
CCC1(C)CC(CCN(Cc2ccco2)C(C)=O)(c2ccccc2)CCO1 (configuration not stated),-4.9,16.8*,1.4,-0.9,-1.8,3.8,3.1
COc1ccc(C2=Nc3ccccc3NC(=O)C2N(C(=O)c2cnc(C)cn2)c2ccc(N3CCOCC3)cc2)cc1 (configuration not stated),1.1,-4.9,-1.6,0.3,-3.7,x,x
N#Cc1ccc(OCC(=O)N(C2CCCCC2)C2CCS(=O)(=O)C2)cc1 (configuration not stated),-3.3,15.6*,-1.9,-0.9,-1.0,9.6,5.6
CC(C)NC(=O)c1onc(CSc2nc3ccccc3[nH]2)c1C(=O)NC(C)C,1.0,15.3*,-3.8,-1.6,-1.6,3.6,-1.0
CCOC(=O)C1CN(S(=O)(=O)c2ccc(C)cc2)c2cc(S(=O)(=O)CC)ccc2O1 (configuration not stated),2.6,-6.8,-1.0,5.5,-2.4,x,x
O=C(Nc1ccccc1)N1CCN(Cc2ccc3c(c2)OCO3)CC1,1.2,-0.7,-1.8,-3.2,-9.2,x,x
CC[C@@]12C(=O)N(c3ccccc3)C(=O)N1[C@H](c1cccc(C)c1)[C@@H]1C(=O)N(Cc3ccccc3)C(=O)[C@@H]12,-3.9,-11.3,4.3,-1.9,13.6,x,x
NC(=O)c1ncn2c(=O)n(CCCl)nnc12,x,0.6,2.4,-5.0,-16.2,x,x
CN1C(=O)[C@H]2[C@@H](c3ccc(C(F)(F)F)cc3)N[C@]3(CCCN(CC4CCCCC4)C3=O)[C@H]2C1=O,2.4,15.9*,-5.4,0.6,-12.2,4.4,2.8
CC[C@]12c3[nH]c4ccc(Cl)cc4c3CCN1C(=O)[C@@H](CC(=O)NC(C)(C)C)C[C@@H]2C(=O)N1CCN(C(=O)c2ccco2)CC1,-3.0,15.8*,-2.1,5.9,-11.6,7.6,5.9
C[C@H](CO)N1C[C@H](C)[C@@H](CN(C)C(=O)Cc2ccccc2)OCc2cn(nn2)CCCC1=O,x,3.2,-4.7,4.7,-7.2,x,x
CCc1ccc(NC(=S)Nc2cc(OC)c(NC(=O)C(C)C)cc2OC)cc1,2.4,25.0*,-2.5,-5.0,-3.6,2.5,2.1
COc1cccc(-c2cc3nc(C)c(C)c(N4CCN(Cc5ccco5)CC4)n3n2)c1,x,-2.0,-5.9,-8.5,-26.1,x,x
COc1cc(NC(=O)CN(C)Cc2cccc(F)c2)c(C)cc1[N+](=O)[O-],2.7,16.5*,-1.0,-2.1,2.1,9.4,2.7
CN(C(=O)c1ccccc1-c1ccccc1C(=O)O)c1ccccc1,-3.3,-9.3,-1.6,5.9,-2.5,x,x
CCCC(=Nc1ccc(N)cc1)C1=C(O)C(C(=O)OC)C(C)(C)CC1=O (configuration not stated),25.4,126.1*,-5.0,3.9,-1.3,5.0,17.0*
COc1ccc(S(=O)(=O)N(C)C[C@H]2Oc3ccc(NC(=O)Nc4ccc(C(F)(F)F)cc4)cc3C(=O)N([C@H](C)CO)C[C@@H]2C)cc1,8.6,81.4*,11.5*,4.1,29.1*,9.0,34.2*
C/C(CC(=O)NCc1ccc(Cl)cc1)=N\NC(=O)c1ccccc1F,2.6,15.8*,1.1,6.7,-5.3,-3.8,-13.7
Clc1ccc(-c2nnc(SCc3cccc4ccccc34)n2-c2ccc(Cl)cc2)cc1,x,7.6,7.0,-1.6,8.5,x,x
CC1=C(C(=O)OCC2CCCO2)C(c2ccccc2)NC(=O)N1 (configuration not stated),5.2,-4.8,-0.9,-0.1,-4.7,x,x
SMILES,MT1-MMP act inh,Tn6 DDE FP,ADAM17 inh,DDE Tn7 FP inh,ADAM10 inh,Tn6 DDE ctr,DDE Tn6 confirm
CCN(c1ccccc1)S(=O)(=O)c1cc(C(=O)NCC(c2ccc(OC)cc2)N(C)C)ccc1C (configuration not stated),-6.8,16.6*,-0.9,5.8,-6.3,-1.5,-7.5
O=C(OCc1cn([C@@H]2C[C@H](c3ccccc3)N(Cc3cccs3)C[C@H]2O)nn1)c1ccccc1,-2.2,3.3,-0.6,0.8,3.6,x,x
O=C(CN1C2CCCC1CC(NC(=O)C1CCCCC1)C2)NCc1ccc(F)cc1 (configuration not stated),-0.9,15.5*,-1.9,-2.5,-6.1,0.7,-3.5
CC(C)(C)c1ccc(S(=O)(=O)NCC(=O)N2CCN(c3ncccn3)CC2)cc1,x,1.6,-1.4,0.6,-0.7,x,x
CCCCC1=CC2=CC(=O)C(C)(OC(=O)CC)C(=O)C2=CO1 (configuration not stated),-1.2,18.3*,-3.3,-2.6,1.4,5.7,0.3
Cc1cccc(NC(=S)N2CCN(S(C)(=O)=O)CC2)c1,0.0,1.6,-1.2,2.9,-5.1,x,x
CCCCCCCCN1C(=O)[C@@H](CC(=O)NCC2CCCCC2)C[C@@]2(C(=O)OC)C1=C[C@H](C(C)C)O[C@@H]2C1CC1,x,-0.6,-5.9,-2.4,1.2,x,x
Cc1ccc2c(C)c(C(=O)Nc3ccc(S(N)(=O)=O)cc3)oc2c1C,3.4,26.2*,-9.7,5.4,-22.1,4.0,-94.3
CC1=[N+](C)c2ccc3ccccc3c2C1(C)C,83.0,54.9*,-10.6,-1.5,-33.6,-0.8,8.1
Cc1ccc(S(=O)(=O)N(CCC(=O)NCc2ccccc2F)c2ccccc2)cc1,-3.3,3.0,0.3,1.8,-0.4,x,x
Cc1nc2ccccc2n1-c1nc(-c2ccco2)cc(C(F)(F)F)n1,7.2,18.1*,0.8,-0.3,-1.3,-2.6,-4.9
CCN(CC(=O)NC1CCCC1)S(=O)(=O)c1ccc(Br)cc1,-3.1,16.5*,2.5,-2.6,3.1,4.8,-2.3
COc1ccc(C2=CCN(C)C(=O)N2c2ccc([N+](=O)[O-])cc2)cc1,x,-0.8,-1.9,0.6,4.3,x,x
CC1(C(=O)NS(=O)(=O)Cc2cccc(Cl)c2)CCN1C(=O)C1(c2ccc(Cl)cc2)CC1 (configuration not stated),1.0,1.9,0.7,-1.0,5.9,x,x

# High-throughput results: PubChem, several laboratories
